# Reference: ChEMBL document CHEMBL1144028, “Novel 2,3-dihydro-1,4-benzoxazines as potent and orally bioavailable inhibitors of tumor-driven angiogenesis” (J Med Chem, 2008)
# What was measured:
# [1] = Solubility in simulated intestinal fluid; assay type: physicochemical; conditions: simulated intestinal fluid; read-out: Solubility
# How it was run: (§1)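 Equilibrium solubility measured in 0.01 N HCl, PBS (pH 7), and simulated intestinal fluid.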
# [2] = Solubility in 0.01 N HCl; assay type: physicochemical; conditions: 0.01 N HCl; read-out: Solubility; how it was run: as §1
# [3] = Solubility in PBS at pH 7; assay type: physicochemical; how it was run: as §1
# [4] = target: Vascular endothelial growth factor receptor 2 (Homo sapiens, UniProt P35968); assay: Inhibition of KDR by HTRF assay
# How it was run: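 KDR read by homogeneous time-resolved fluorescence with a biotinylated gastrin substrate. IC50 is the mean of two or more separate determinations, each in duplicate.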
# [5] = target: Tyrosine-protein kinase Lck (Homo sapiens, UniProt P06239); assay: Inhibition of Lck
# [6] = target: Hepatocyte growth factor receptor (Homo sapiens, UniProt P08581); assay: Inhibition of c-Met
# [7] = target: Angiopoietin-1 receptor (Homo sapiens, UniProt Q02763); assay: Inhibition of Tie2
# [8] = tested on: HUVEC; assay: Inhibition of VEGF-induced proliferation of HUVEC cells; assay type: functional, cell-based; conditions: Homo sapiens
# How it was run: (§2)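 Human umbilical vein endothelial cell proliferation driven by VEGF or by FGF; IC50 is the mean of two or more separate determinations, each in duplicate.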
# [9] = tested on: HUVEC; assay: Inhibition of FGF-induced proliferation of HUVEC cells; assay type: functional, cell-based; conditions: Homo sapiens; how it was run: as §2
# [10] = Half life in Sprague-Dawley rat at 0.5 mg/kg, iv; assay type: ADME, organism-based; set-up: dose 0.5 mg/kg, route intravenous; conditions: in vivo
# How it was run: (§3)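 Male Sprague Dawley rats; single dose, 0.5 mg/kg iv or 2 mg/kg po; mean pharmacokinetic parameters reported.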
# [11] = Clearance in Sprague-Dawley rat at 0.5 mg/kg, iv; assay type: ADME, organism-based; set-up: dose 0.5 mg/kg, route intravenous; conditions: in vivo; how it was run: as §3
# [12] = AUC (0 to infinity) in Sprague-Dawley rat at 2 mg/kg, po; assay type: ADME, organism-based; set-up: time infinity, dose 2 mg/kg, route oral; conditions: plasma; how it was run: as §3
# [13] = Metabolic stability in human liver microsomes; assay type: ADME, Microsome; conditions: read-out: Stability
# How it was run: (§4)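 In vitro stability on incubation with human or rat liver microsomal preparations.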
# [14] = Cmax in Sprague-Dawley rat at 2 mg/kg, po; assay type: ADME, organism-based; set-up: dose 2 mg/kg, route oral; conditions: in vivo; how it was run: as §3
# [15] = Oral bioavailability in Sprague-Dawley rat at 2 mg/kg, po; assay type: ADME, organism-based; conditions: in vivo; how it was run: as §3
# [16] = Volume of distribution at steady state in Sprague-Dawley rat at 0.5 mg/kg, iv; assay type: ADME, organism-based; set-up: dose 0.5 mg/kg, route intravenous; conditions: in vivo, read-out: Vdss; how it was run: as §3
# [17] = Tmax in Sprague-Dawley rat at 2 mg/kg, po; assay type: ADME, organism-based; set-up: dose 2 mg/kg, route oral; conditions: in vivo; how it was run: as §3
# [18] = Metabolic stability in rat liver microsomes; assay type: ADME, Microsome; conditions: read-out: Stability; how it was run: as §4
# Vascular endothelial growth factor receptor 2, sequence (P35968 whole entry): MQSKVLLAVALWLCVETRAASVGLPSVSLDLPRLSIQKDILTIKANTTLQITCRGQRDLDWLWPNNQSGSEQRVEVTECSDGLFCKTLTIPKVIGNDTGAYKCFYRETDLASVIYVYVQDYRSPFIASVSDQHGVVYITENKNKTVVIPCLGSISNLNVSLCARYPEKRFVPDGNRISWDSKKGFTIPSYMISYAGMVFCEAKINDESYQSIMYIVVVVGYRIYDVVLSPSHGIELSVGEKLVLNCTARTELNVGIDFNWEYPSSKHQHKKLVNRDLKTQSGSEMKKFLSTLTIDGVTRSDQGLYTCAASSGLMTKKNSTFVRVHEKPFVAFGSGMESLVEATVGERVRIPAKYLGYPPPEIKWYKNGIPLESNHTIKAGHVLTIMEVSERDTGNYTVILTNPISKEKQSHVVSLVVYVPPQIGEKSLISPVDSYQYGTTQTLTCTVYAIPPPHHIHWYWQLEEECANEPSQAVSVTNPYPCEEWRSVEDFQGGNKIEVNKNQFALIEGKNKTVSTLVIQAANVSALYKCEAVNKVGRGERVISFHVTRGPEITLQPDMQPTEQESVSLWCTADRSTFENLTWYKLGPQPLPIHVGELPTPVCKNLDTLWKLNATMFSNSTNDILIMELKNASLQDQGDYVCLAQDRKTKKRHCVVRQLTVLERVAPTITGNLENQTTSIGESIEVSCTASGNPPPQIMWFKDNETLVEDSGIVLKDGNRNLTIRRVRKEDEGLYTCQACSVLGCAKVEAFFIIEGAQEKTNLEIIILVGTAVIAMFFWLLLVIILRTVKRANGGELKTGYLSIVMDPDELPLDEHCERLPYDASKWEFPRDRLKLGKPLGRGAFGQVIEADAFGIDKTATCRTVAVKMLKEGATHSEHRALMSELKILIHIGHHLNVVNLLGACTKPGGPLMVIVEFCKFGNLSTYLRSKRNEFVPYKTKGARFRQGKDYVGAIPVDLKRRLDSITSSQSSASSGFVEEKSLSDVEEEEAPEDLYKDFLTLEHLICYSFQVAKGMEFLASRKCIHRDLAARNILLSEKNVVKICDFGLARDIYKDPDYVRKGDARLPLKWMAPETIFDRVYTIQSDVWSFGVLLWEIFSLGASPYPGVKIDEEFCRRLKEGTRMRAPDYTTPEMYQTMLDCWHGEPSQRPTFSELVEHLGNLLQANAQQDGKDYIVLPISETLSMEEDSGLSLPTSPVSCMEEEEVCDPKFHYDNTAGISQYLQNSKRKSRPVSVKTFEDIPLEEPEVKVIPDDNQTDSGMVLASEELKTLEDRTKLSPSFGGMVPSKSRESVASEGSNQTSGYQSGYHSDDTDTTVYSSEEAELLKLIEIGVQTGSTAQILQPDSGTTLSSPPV
# Angiopoietin-1 receptor, sequence (Q02763 whole entry): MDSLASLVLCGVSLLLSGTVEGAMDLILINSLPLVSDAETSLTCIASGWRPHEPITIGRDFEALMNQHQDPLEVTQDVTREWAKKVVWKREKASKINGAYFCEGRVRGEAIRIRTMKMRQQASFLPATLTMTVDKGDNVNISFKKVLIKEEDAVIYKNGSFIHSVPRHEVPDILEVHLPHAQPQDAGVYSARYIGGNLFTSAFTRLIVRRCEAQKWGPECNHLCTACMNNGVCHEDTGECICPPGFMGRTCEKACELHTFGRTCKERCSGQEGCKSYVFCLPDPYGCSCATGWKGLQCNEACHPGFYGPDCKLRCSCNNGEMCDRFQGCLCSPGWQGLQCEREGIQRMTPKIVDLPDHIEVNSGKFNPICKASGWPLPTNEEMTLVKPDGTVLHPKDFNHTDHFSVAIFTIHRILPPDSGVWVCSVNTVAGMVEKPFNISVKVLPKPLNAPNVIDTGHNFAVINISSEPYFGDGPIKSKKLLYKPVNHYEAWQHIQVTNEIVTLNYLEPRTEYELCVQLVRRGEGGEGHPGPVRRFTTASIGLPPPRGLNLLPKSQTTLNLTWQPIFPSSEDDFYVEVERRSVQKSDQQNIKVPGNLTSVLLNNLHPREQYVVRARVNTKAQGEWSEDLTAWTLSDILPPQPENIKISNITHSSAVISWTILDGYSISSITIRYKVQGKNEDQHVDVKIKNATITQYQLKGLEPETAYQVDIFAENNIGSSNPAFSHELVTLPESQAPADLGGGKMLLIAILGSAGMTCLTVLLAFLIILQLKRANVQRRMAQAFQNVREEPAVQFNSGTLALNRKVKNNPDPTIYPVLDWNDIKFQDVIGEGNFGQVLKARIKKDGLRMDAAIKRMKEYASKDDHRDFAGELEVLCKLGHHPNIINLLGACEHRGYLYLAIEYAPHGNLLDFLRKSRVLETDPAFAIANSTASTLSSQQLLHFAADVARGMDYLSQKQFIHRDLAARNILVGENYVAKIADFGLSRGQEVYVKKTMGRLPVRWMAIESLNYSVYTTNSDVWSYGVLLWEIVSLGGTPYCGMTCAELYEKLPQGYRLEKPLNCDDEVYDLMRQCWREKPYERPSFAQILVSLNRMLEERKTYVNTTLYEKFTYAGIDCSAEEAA
# Hepatocyte growth factor receptor, sequence (P08581 whole entry): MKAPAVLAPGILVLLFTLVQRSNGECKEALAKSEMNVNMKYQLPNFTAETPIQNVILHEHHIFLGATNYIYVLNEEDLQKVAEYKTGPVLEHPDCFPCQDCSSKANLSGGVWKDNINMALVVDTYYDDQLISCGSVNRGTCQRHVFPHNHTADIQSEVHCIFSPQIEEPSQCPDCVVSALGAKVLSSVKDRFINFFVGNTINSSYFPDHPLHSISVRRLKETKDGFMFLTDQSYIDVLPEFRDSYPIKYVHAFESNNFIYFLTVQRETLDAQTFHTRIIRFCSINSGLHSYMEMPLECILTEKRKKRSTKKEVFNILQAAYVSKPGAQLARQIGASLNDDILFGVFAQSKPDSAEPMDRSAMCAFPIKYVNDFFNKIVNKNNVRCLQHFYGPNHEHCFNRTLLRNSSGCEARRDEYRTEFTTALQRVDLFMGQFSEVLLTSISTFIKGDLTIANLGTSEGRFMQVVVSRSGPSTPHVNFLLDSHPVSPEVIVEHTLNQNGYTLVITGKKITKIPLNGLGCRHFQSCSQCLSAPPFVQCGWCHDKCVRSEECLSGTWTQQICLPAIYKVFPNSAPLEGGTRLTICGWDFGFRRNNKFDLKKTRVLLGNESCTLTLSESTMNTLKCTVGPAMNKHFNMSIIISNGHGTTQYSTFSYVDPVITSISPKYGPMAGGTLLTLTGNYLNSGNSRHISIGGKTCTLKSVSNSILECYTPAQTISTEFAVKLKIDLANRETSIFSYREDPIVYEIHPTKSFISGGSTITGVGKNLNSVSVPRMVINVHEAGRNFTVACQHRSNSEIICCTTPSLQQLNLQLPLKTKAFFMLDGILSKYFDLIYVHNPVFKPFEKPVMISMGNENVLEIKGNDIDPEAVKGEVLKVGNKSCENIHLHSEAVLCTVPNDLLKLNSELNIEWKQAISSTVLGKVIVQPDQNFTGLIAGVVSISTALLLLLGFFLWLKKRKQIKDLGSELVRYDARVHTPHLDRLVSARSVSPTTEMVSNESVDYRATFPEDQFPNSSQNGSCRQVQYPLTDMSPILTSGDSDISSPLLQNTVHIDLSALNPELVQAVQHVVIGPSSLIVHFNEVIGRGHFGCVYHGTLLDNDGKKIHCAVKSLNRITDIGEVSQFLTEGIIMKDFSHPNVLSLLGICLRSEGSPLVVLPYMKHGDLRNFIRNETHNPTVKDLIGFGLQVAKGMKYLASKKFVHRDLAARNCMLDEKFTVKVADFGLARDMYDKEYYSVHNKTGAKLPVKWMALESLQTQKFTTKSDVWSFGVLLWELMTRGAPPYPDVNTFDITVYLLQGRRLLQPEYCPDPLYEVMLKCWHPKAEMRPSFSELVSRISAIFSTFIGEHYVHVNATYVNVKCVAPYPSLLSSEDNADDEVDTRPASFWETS
# Tyrosine-protein kinase Lck, sequence (P06239 whole entry): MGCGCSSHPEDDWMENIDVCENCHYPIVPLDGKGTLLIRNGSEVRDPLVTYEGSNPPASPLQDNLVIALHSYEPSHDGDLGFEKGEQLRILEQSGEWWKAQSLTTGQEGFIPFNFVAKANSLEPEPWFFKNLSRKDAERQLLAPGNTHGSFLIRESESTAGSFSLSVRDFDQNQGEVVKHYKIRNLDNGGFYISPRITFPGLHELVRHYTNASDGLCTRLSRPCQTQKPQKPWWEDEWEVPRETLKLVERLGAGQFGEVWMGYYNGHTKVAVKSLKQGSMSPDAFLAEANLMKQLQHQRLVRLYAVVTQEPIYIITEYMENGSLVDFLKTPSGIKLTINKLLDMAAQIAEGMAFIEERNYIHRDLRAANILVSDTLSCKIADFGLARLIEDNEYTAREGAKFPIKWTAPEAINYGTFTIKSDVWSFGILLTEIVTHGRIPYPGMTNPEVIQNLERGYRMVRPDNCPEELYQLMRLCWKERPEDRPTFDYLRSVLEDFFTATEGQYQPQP
SMILES,solubility [1] [µg/mL],solubility [2] [µg/mL],solubility [3] [µg/mL],IC50 [4] [nM],IC50 [5] [nM],IC50 [6] [nM],IC50 [7] [nM],IC50 [8] [nM],IC50 [9] [nM],half-life [10] [min],clearance [11] [mL/min/kg],AUC(0-inf) [12] [ng·h/mL],microsomal CLint [13] [µL/min/mg],Cmax [14] [ng/mL],bioavailability [15] [%],Vd [16] [L/kg],Tmax [17] [h],microsomal CLint [18] [µL/min/mg]
COc1cc2nccc(Oc3ccc4c(C(=O)Nc5cccc(Cl)c5)cccc4c3)c2cc1OC,36,9.5,< 1,,,,,,,,,,,,,,,
CNC(=O)c1cc(Oc2ccc3c(c2)OCCN3C(=O)Nc2ccc(Cl)cc2)ccn1,,,,95,> 4000,> 4000,> 4000,> 1000,> 1000,,,,,,,,,
COc1cc2nccc(Oc3ccc4c(c3)OCCN4C(N)=O)c2cc1OC,,,,58,> 4000,> 4000,> 4000,280,1100,,,,,,,,,
Cc1ccc(NC(=O)N2CCOc3cc(Oc4ncnc5[nH]ccc45)ccc32)cc1,,,,26,> 4000,> 4000,> 4000,230,> 1000,,,,,,,,,
COc1cc2nccc(Oc3ccc4c(c3)OCCN4C(=O)Nc3ccc(C)cc3)c2cc1C(N)=O,,,,0.5,19,260,430,1,300,96,14.3,650,62,160,28,1.4,2.3,96
COc1cc2nccc(Oc3ccc4c(C(=O)NC(C)C)cccc4c3)c2cc1OC,5.6,> 200,< 1,,,,,,,,,,,,,,,
COc1cc2nccc(Oc3ccc4c(c3)OCCN4C(=O)Nc3cccc(Cl)c3)c2cc1OC,28,120,< 1,1,4,230,9,0.4,220,,,,,,,,,
O=C(Nc1ccc(Cl)cc1)N1CCOc2cc(Oc3ncnc4[nH]ccc34)ccc21,,,,77,> 4000,> 4000,> 4000,230,> 1000,,,,,,,,,
COc1cc2nccc(Oc3ccc4c(C(=O)Nc5ccc(F)cc5)cccc4c3)c2cc1OC,1.3,67,< 1,,,,,,,,,,,,,,,
COc1cc2nccc(Oc3ccc4c(c3)OCCN4C(=O)NC(C)C)c2cc1OC,14,> 200,3,40,1000,1200,> 4000,52,1100,,,,,,,,,
CCNC(=O)N1CCOc2cc(Oc3ccnc4cc(OC)c(OC)cc34)ccc21,,,,1,1500,1400,> 4000,23,780,,,,,,,,,
COc1cc2nccc(Oc3ccc4c(c3)OCCN4C(=O)Nc3ccc(Cl)cc3)c2cc1C(N)=O,,,,0.6,21,160,290,1,290,156,3.17,4500,48,820,46,0.5,2.3,25
CNC(=O)N1CCOc2cc(Oc3ccnc4cc(OC)c(OC)cc34)ccc21,130,> 200,46,40,2400,> 4000,> 4000,100,370,,,,,,,,,
COc1cc2nccc(Oc3ccc4c(c3)OCCN4C(=O)Nc3ccccc3Cl)c2cc1OC,,,,19,2200,290,2200,73,230,,,,,,,,,
COc1cc2nccc(Oc3ccc4c(C(=O)Nc5ccc(Cl)cc5)cccc4c3)c2cc1OC,1.4,,< 1,,,,,8,,,,,,,,,,
COc1cc2nccc(Oc3ccc4c(c3)OCCN4C(=O)N[C@H](C)c3ccccc3)c2cc1OC,,,,40,78,210,> 4000,250,1100,,,,,,,,,
COc1cc2nccc(Oc3ccc4c(c3)OCCN4C(=O)Nc3ccccc3C)c2cc1OC,,,,1,27,410,1600,45,910,,,,,,,,,
COc1cc2nccc(Oc3ccc4c(c3)OCCN4C(=O)NCc3ccccc3)c2cc1OC,,,,53,500,1600,> 4000,237,> 1100,,,,,,,,,
CNC(=O)c1cccc2cc(Oc3ccnc4cc(OC)c(OC)cc34)ccc12,3,> 200,1.4,,,,,,,,,,,,,,,
COc1cc2nccc(Oc3ccc4c(c3)OCCN4C(=O)Nc3cccc(C)c3)c2cc1OC,,,,,,350,,0.6,190,,,,,,,,,
COc1cc2nccc(Oc3ccc4c(c3)OCCN4C(=O)NCc3ccc(C)cc3)c2cc1OC,,,,26,150,500,1500,360,1100,,,,,,,,,
COc1cc2nccc(Oc3ccc4c(C(=O)Nc5ccc(C)cc5)cccc4c3)c2cc1OC,9.4,> 200,< 1,,,,,,,,,,,,,,,
COc1cc2nccc(Oc3ccc4c(c3)OCCN4C(=O)N[C@@H](C)c3ccccc3)c2cc1OC,,,,1,18,460,260,3,300,138,16.3,,543,,,1.4,,188
COc1cc2nccc(Oc3ccc4c(c3)OCCN4C(=O)Nc3ccccc3)c2cc1OC,,,,1,188,650,386,0.6,340,72,30,,62,,,2.1,,122
CNC(=O)c1cc(Oc2ccc3c(c2)OCCN3C(=O)Nc2ccc(C)cc2)ccn1,,,,62,> 4000,> 4000,> 4000,> 1000,> 1000,,,,,,,,,
